According to ChEMBL document CHEMBL1152293, “Discovery of novel, potent and bioavailable proline-urea based macrocyclic HCV NS3/4A protease inhibitors” (Bioorg Med Chem Lett, 2008):

Columns and labels:
[1] = Inhibition of full length HCV NS3/4A protease; design: species or system Hepacivirus hominis
Hepatitis C virus = experiment: Antiviral activity against HCV infected in human Huh7 cells after 48 hrs by luciferase based replicon assay; type: functional, organism-based, Hepacivirus hominis; conditions: Huh-7, 48 h
[2] = Bioavailability in Sprague-Dawley rat at 2 mg/kg, iv and 10 mg/kg, po; type: ADME, organism-based; conditions: in vivo
Summary of the method: (§1)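 Male Sprague–Dawley rats (n = 2 per route) received a single intravenous dose of 2 mg/kg or an oral dose of 10 mg/kg in 50% PEG-400 in water. Plasma levels were averaged, and PK parameters were calculated. Bioavailability was derived from the iv and oral arms.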

[3] = Apparent permeability across apical to basolateral side in human Caco-2 cells; type: ADME, cell-based
[4] = Metabolic stability in rat liver microsomes at 5 uM after 15 mins; type: ADME, Microsome
Summary of the method: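 Rat liver microsomes at 1 mg protein/mL were incubated with 5 μM test compound at 37 °C for 15 min. Stability is expressed as % of compound metabolized.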

[5] = Clearance in Sprague-Dawley rat at 2 mg/kg, iv; type: ADME, organism-based; design: dose 2 mg/kg, route intravenous; conditions: in vivo; summary of the method: as §1
[6] = Volume of distribution in Sprague-Dawley rat at 2 mg/kg, iv; type: ADME, organism-based; design: dose 2 mg/kg, route intravenous; conditions: in vivo; summary of the method: as §1
[7] = AUC in Sprague-Dawley rat at 2 mg/kg, iv; type: ADME, organism-based; design: dose 2 mg/kg, route intravenous; conditions: plasma; summary of the method: as §1
[8] = AUC in Sprague-Dawley rat at 10 mg/kg, po; type: ADME, organism-based; design: dose 10 mg/kg, route oral; conditions: plasma; summary of the method: as §1
[9] = Cmax in Sprague-Dawley rat at 10 mg/kg, po; type: ADME, organism-based; design: dose 10 mg/kg, route oral; conditions: in vivo; summary of the method: as §1
[10] = Tmax in Sprague-Dawley rat at 10 mg/kg, po; type: ADME, organism-based; design: dose 10 mg/kg, route oral; conditions: in vivo; summary of the method: as §1
[11] = Half life in Sprague-Dawley rat at 10 mg/kg, po; type: ADME, organism-based; design: dose 10 mg/kg, route oral; conditions: in vivo; summary of the method: as §1
[12] = Oral bioavailability in Sprague-Dawley rat at 10 mg/kg; type: ADME, organism-based; conditions: in vivo; summary of the method: as §1
[13] = Ratio of drug level in liver to plasma of Sprague-Dawley rat at 10 mg/kg, po after 6 hrs
[14] = Ratio of drug level in liver to plasma of Sprague-Dawley rat at 10 mg/kg, po after 8 hrs
[15] = Cytotoxicity against human HuH7 cells; type: cell-based, Huh-7
[16] = Selectivity index, ratio of CC50 for human Huh7 cells to EC50 for HCV; design: species or system Huh-7

Compound `COc1ccc2c(O[C@@H]3C[C@H]4C(=O)N[C@]5(C(=O)NS(=O)(=O)C6(C)CC6)C[C@H]5/C=C\CCCCCNC(=O)N4C3)cc(-c3nc(C(C)C)cs3)nc2c1C` has a Ki ([1]; read-out: Ki) of 0.2 nM, an EC50 (Hepatitis C virus) of 6.8 nM and a bioavailability [2] of 11%.
Compound `COc1ccc2c(O[C@@H]3C[C@H]4C(=O)N[C@]5(C(=O)O)C[C@H]5/C=C\CCCCC[C@H](NC(=O)OC(C)(C)C)C(=O)N4C3)cc(-c3ccccc3)nc2c1` has a Ki [1] of 11 nM and an EC50 (Hepatitis C virus) of 77 nM.
In the case of `COc1ccc2c(O[C@@H]3C[C@H]4C(=O)N[C@]5(C(=O)NS(=O)(=O)C6(C)CC6)C[C@H]5/C=C\CCCCCNC(=O)N4C3)cc(-c3nc(C(C)C)cs3)nc2c1Cl`, the Ki ([1]; read-out: Ki) is reported as 0.1 nM, the EC50 (Hepatitis C virus) is reported as 4 nM and the Papp A→B [3] is reported as 29 ×10⁻⁶ cm/s. The metabolized at 0.25 h, 5 µM [4] was 21%.
With `COc1ccc2c(O[C@@H]3C[C@H]4C(=O)N[C@]5(C(=O)O)C[C@H]5/C=C\CCCCCN(NC(=O)OC(C)(C)C)C(=O)N4C3)cc(-c3ccccc3)nc2c1` the Ki [1] was 600 nM and the EC50 (Hepatitis C virus) was > 10000 nM.
Compound `COc1ccc2c(O[C@@H]3C[C@H]4C(=O)N[C@]5(C(=O)NS(=O)(=O)C6CC6)C[C@H]5/C=C\CCCCNC(=O)N4C3)cc(-c3nc(C(C)C)cs3)nc2c1` has a Ki ([1]; read-out: Ki) of 0.5 nM, an EC50 (Hepatitis C virus) of 5 nM and a clearance [5] of 15.7 mL/min/kg. For the same compound, the Vd [6] was 1.6 L/kg, the AUC [7] was 3 µM·h and the AUC [8] was 0.19 µM·h. It also gave a Cmax [9] of 26 nM, a Tmax [10] of 2 h and a half-life [11] of 3.8 h. The bioavailability [12] was 1.3%, the Papp A→B [3] was 3 ×10⁻⁶ cm/s and the liver/plasma ratio at 6 h [13] was 9.5.
Compound `COc1ccc2c(O[C@@H]3C[C@H]4C(=O)N[C@]5(C(=O)NS(=O)(=O)C6CC6)C[C@H]5/C=C\CCCCCN(C)C(=O)N4C3)cc(-c3nc(C(C)C)cs3)nc2c1` has a Ki ([1]; read-out: Ki) of 12 nM and an EC50 (Hepatitis C virus) of 700 nM.
In the case of `COc1ccc2c(O[C@@H]3C[C@H]4C(=O)N[C@]5(C(=O)NS(=O)(=O)C6CC6)C[C@H]5/C=C\CCCCN(C)C(=O)N4C3)cc(-c3nc(C(C)C)cs3)nc2c1`, the Ki ([1]; read-out: Ki) is reported as 0.45 nM, the EC50 (Hepatitis C virus) is reported as 26 nM and the clearance [5] is reported as 27.5 mL/min/kg. The Vd [6] was 4.5 L/kg, the AUC [7] was 1.65 µM·h and the AUC [8] was 3.12 µM·h. It also gave a Cmax [9] of 730 nM, a Tmax [10] of 1.25 h and a half-life [11] of 2.55 h. For the same compound, the bioavailability [12] was 37% and the liver/plasma ratio at 8 h [14] was 12.
In the case of `COc1ccc2c(O[C@@H]3C[C@H]4C(=O)N[C@]5(C(=O)O)C[C@H]5/C=C\CCCCCN(C)C(=O)N4C3)cc(-c3ccccc3)nc2c1`, the Ki [1] is reported as 10 nM and the EC50 (Hepatitis C virus) is reported as 4500 nM.
With `COc1ccc2c(O[C@@H]3C[C@H]4C(=O)N[C@]5(C(=O)NS(=O)(=O)C6CC6)C[C@H]5/C=C\CCCCNC(=O)N4C3)cc(-c3ccccc3)nc2c1` the Ki ([1]; read-out: Ki) was 1.5 nM and the EC50 (Hepatitis C virus) was 14 nM.
Compound `COc1ccc2c(O[C@@H]3C[C@H]4C(=O)N[C@]5(C(=O)NS(=O)(=O)C6CC6)C[C@H]5/C=C\CCCCCNC(=O)N4C3)cc(-c3nccs3)nc2c1` has a Ki ([1]; read-out: Ki) of 0.3 nM, an EC50 (Hepatitis C virus) of 11 nM and a Papp A→B [3] of 0.4 ×10⁻⁶ cm/s.
With `COc1ccc2c(O[C@@H]3C[C@H]4C(=O)N[C@]5(C(=O)NS(=O)(=O)C6(C)CC6)C[C@H]5/C=C\CCCCCNC(=O)N4C3)cc(-c3nc(C(C)C)cs3)nc2c1` the Ki ([1]; read-out: Ki) was 0.1 nM, the CC50 ([15]; Huh-7 cells) was > 50000 nM and the Activity ([15]; huh-7) was “Non-toxic”. It also gave an EC50 (Hepatitis C virus) of 4.5 nM, a clearance [5] of 9.83 mL/min/kg and a Cmax [9] of 1710 nM. The bioavailability [12] was 54%, the Papp A→B [3] was 30 ×10⁻⁶ cm/s and the metabolized at 0.25 h, 5 µM [4] was 89%. The bioavailability [2] was 54%, the “Selectivity Index” value [16] was >10000 and the liver/plasma ratio at 6 h [13] was 105.
In the case of `COc1ccc2c(O[C@@H]3C[C@H]4C(=O)N[C@]5(C(=O)NS(=O)(=O)C6CC6)C[C@H]5/C=C\CCCCCNC(=O)N4C3)cc(-c3cscn3)nc2c1`, the EC50 (Hepatitis C virus) is reported as 98 nM.
Compound `COc1ccc2c(O[C@@H]3C[C@H]4C(=O)N[C@]5(C(=O)NS(=O)(=O)C6CC6)C[C@H]5/C=C\CCCCCNC(=O)N4C3)cc(-c3nc(C(C)C)cs3)nc2c1Cl` has a Ki ([1]; read-out: Ki) of 0.1 nM, an EC50 (Hepatitis C virus) of 2.2 nM and a Papp A→B [3] of 22 ×10⁻⁶ cm/s. For the same compound, the metabolized at 0.25 h, 5 µM [4] was 45%.
Work on `COc1ccc2c(O[C@@H]3C[C@H]4C(=O)N[C@]5(C(=O)NS(=O)(=O)C6CC6)C[C@H]5/C=C\CCCCCNC(=O)N4C3)cc(-c3nc(C(C)C)cs3)nc2c1C` yielded a Ki ([1]; read-out: Ki) of 0.05 nM, an EC50 (Hepatitis C virus) of 1.7 nM and a metabolized at 0.25 h, 5 µM [4] of 23%.
For `COc1ccc2c(O[C@@H]3C[C@H]4C(=O)N[C@]5(C(=O)NS(=O)(=O)C6CC6)C[C@H]5/C=C\CCCCCOC(=O)N4C3)cc(-c3ccccc3)nc2c1`, the Ki ([1]; read-out: Ki) was 2.4 nM and the EC50 (Hepatitis C virus) was 460 nM.
In the case of `COc1ccc2c(O[C@@H]3C[C@H]4C(=O)N[C@]5(C(=O)NS(=O)(=O)C6CC6)C[C@H]5/C=C\CCCCCN(C)C(=O)N4C3)cc(-c3ccccc3)nc2c1`, the Ki ([1]; read-out: Ki) is reported as 10 nM and the EC50 (Hepatitis C virus) is reported as 4500 nM.
For `COc1ccc2c(O[C@@H]3C[C@H]4C(=O)N[C@]5(C(=O)NS(=O)(=O)C6CC6)C[C@H]5/C=C\CCCCOC(=O)N4C3)cc(-c3ccccc3)nc2c1`, the Ki ([1]; read-out: Ki) was 0.35 nM and the EC50 (Hepatitis C virus) was 62 nM.
Compound `COc1ccc2c(O[C@@H]3C[C@H]4C(=O)N[C@]5(C(=O)NS(=O)(=O)C6CC6)C[C@H]5/C=C\CCCCN(C)C(=O)N4C3)cc(-c3ccccc3)nc2c1` has a Ki ([1]; read-out: Ki) of 0.4 nM and an EC50 (Hepatitis C virus) of 44 nM.
Compound `COc1ccc2c(O[C@@H]3C[C@H]4C(=O)N[C@]5(C(=O)NS(=O)(=O)C6CC6)C[C@H]5/C=C\CCCCCNC(=O)N4C3)cc(-c3nc(C(C)C)cs3)nc2c1` has a Ki ([1]; read-out: Ki) of 0.2 nM, an EC50 (Hepatitis C virus) of 5 nM and a clearance [5] of 9.17 mL/min/kg. For the same compound, the Vd [6] was 1.46 L/kg, the AUC [7] was 7.09 µM·h and the AUC [8] was 6.97 µM·h. It also gave a Cmax [9] of 950 nM, a Tmax [10] of 1.25 h and a half-life [11] of 5.4 h. It also gave a bioavailability [12] of 20%, a Papp A→B [3] of 10 ×10⁻⁶ cm/s and a metabolized at 0.25 h, 5 µM [4] of 93%. It also gave a bioavailability [2] of 20% and a liver/plasma ratio at 6 h [13] of 29.
With `COc1ccc2c(O[C@@H]3C[C@H]4C(=O)N[C@]5(C(=O)NS(=O)(=O)C6CC6)C[C@H]5/C=C\CCCCCNC(=O)N4C3)cc(-c3ccccc3)nc2c1` the Ki ([1]; read-out: Ki) was 0.24 nM and the EC50 (Hepatitis C virus) was 15 nM.
